Measured values from the array DNA melting data of Ke et al. (doi:10.1101/2024.01.08.574731).

Tests used:
[1] = folding enthalpy; higher = less favourable; fluorescence melt of hairpins on a sequencing array, two-state fit; conditions: sodium 0.088 M
Summary of the method: (§1)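 Melting temperature and folding enthalpy were derived from bootstrapped two-state fits. The fitted temperatures were raised by 9.35 °C to agree with UV melts, and four replicates were combined by inverse variance. The underlying data were Cy3 fluorescence images of library hairpins, with annealed Cy3 and quencher oligos, on a sequenced MiSeq flow cell in 50 mM Na-HEPES pH 8.0, 25 mM NaCl, taken in 2.5 °C steps up to 60 °C, normalised to pre-quench Cy3 and to control constructs.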

[2] = melting temperature; fluorescence melt of hairpins on a sequencing array, two-state fit, raised by 9.35 °C to match UV melts; conditions: sodium 0.088 M
Summary of the method: as §1

Sequence	folding enthalpy [1] [kcal/mol]	Tm [2] [°C]
CGCGGAAAAGTCCGCG ((((((....))))))	-38.4	60.9
CGCGGAAAATCCGCG ((((((...))))))	-42.4	62.3
CGCGGAAAATTCCGCG ((((((....))))))	-32	68.3
CGCGGAAAGATCCGCG ((((((....))))))	-33.8	64.2
CGCGGAACATCCGCG ((((((...))))))	-27.5	69
CGCGGAAGATCCGCG ((((((...))))))	-26.5	69.1
CGCGGACAATCCGCG ((((((...))))))	-26.4	67.7
CGCGGACGATTCCGCG ((((((....))))))	-29.1	69
CGCGGACGGATCCGCG ((((((....))))))	-28.8	68.7
CGCGGAGCTGTCCGCG ((((((....))))))	-20.9	67.1
CGCGGAGCTTTCCGCG ((((((....))))))	-20.8	68.2
CGCGGATCTCTCCGCG ((((((....))))))	-51	66.8
CGCGGATGACTCCGCG ((((((....))))))	-43.1	66.7
CGCGGCCGGAAACGGGCG (((..(((....))))))	-12.1	65.6
CGCGTCGGAAACGAGCG (((.(((....))))))	-31.7	54.9
CGCTACGGAAACGTCGCG (((.(((....))).)))	-39.3	51.9
CGCTATCGGAAACGAGCG (((..(((....))))))	-27.1	41.8
CGCTCCGGAAACGGGCG (((.(((....))))))	-32.5	54.1
CGCTCGCGGAAACGCGCG (((..(((....))))))	-7.4	61.2
CGCTCGGAAACGAATGCG ((((((....)))..)))	-23.3	45
CGCTCGGAAACGACGCG ((((((....))).)))	-34.6	51.1
CGCTCGGAAACGAGAGCG ((((((....)))..)))	-25.7	52.2
CGCTTCCGGAAACGGGCG (((..(((....))))))	-23.4	40
CGCTTCGGAAACGAGCG (((.(((....))))))	-27.1	49.3

Sequence	folding enthalpy [1] [kcal/mol]	Tm [2] [°C]
CGGACACGGAAACGTCCG (((..(((....))))))	-26	47.6
CGGACGGAAACGTACCCG ((((((....)))..)))	-14.4	34.5
CGGACGGAAACGTATCCG ((((((....)))..)))	-17.5	36.7
CGGACGGAAACGTCGCCG ((((((....)))..)))	-12.1	34.5
CGGACGGAAACGTGACCG ((((((....)))..)))	-25	38.3
CGGACGGAAACGTTCCCG ((((((....)))..)))	-15.8	37.2
CGGACGGAAACGTTCCG ((((((....))).)))	-27.5	51.2
CGGACTCGGAAACGACCG (((..(((....))))))	-17.5	32.9
CGGAGACGGAAACGTCCG (((..(((....))))))	-17.6	47.1
CGGAGCGGAAACGCCCG (((.(((....))))))	-30.6	55.6
CGGAGGAAACTCCG (((((....)))))	-20.5	57.1
CGGATTCGGAAACGACCG (((..(((....))))))	-17.8	35.7
CGGCACGGAAACGTCCCG (((.(((....))).)))	-26	42
CGGCACGGAAACGTTCCG (((.(((....))).)))	-24.5	47.9
CGGCAGAAATGCCG (((((....)))))	-31.3	64.9
CGGCAGCGGAAACGCCCG (((..(((....))))))	-21.7	47
CGGCCCGGAAACGGCCCG (((.(((....))).)))	-17.9	51.8
CGGCCGGAAACGGCTCCG ((((((....)))..)))	-8.35	33.7
CGGCCGGAAACGGGACCG ((((((....)))..)))	-25.5	47.8
CGGCCGGAAACGGGGCCG ((((((....)))..)))	-39.4	59.1
CGGCTCCGGAAACGGCCG (((..(((....))))))	-27.1	50.3
CGGCTCGGAAACGAACCG (((.(((....))).)))	-44.5	51
CGGGAGAAATCCCG (((((....)))))	-25.9	57.1
CGGGCTCGGAAACGACCG (((..(((....))))))	-22.6	40.6

Sequence	folding enthalpy [1] [kcal/mol]	Tm [2] [°C]
CGGGGTCGGAAACGACCG (((..(((....))))))	-7.49	51.9
CGGGTGCGGAAACGCCCG (((..(((....))))))	-23.4	55.7
CGGTACCGGAAACGGCCG (((..(((....))))))	-20.8	40.9
CGGTAGAAATACCG (((((....)))))	-28.2	48.6
CGGTCCGGAAACGGCCCG (((.(((....))).)))	-29.4	55.1
CGGTCGGAAACGAACCCG ((((((....)))..)))	-19.3	38.2
CGGTCGGAAACGACACCG ((((((....)))..)))	-11	38
CGGTCGGAAACGACCCCG ((((((....)))..)))	-9.36	37.3
CGGTCGGAAACGAGCCG ((((((....))).)))	-21.6	51.2
CGGTCGGAAACGAGTCCG ((((((....)))..)))	-20.6	39.4
CGGTGGCGGAAACGCCCG (((..(((....))))))	-11.5	47
CGGTGTCGGAAACGACCG (((..(((....))))))	-11.9	47.5
CGGTTACGGAAACGTCCG (((..(((....))))))	-23.3	36.1
CGGTTCCGGAAACGGCCG (((..(((....))))))	-21	43.3
CGTACACGGAAACGTACG (((..(((....))))))	-25.7	40.8
CGTACCGGAAACGGACG (((.(((....))))))	-21.2	45.7
CGTACCGGAAACGGCACG (((.(((....))).)))	-39.9	50.2
CGTACGGAAACGTAGACG ((((((....)))..)))	-17	36.6
CGTACGGAAACGTCGACG ((((((....)))..)))	-12.9	37.5
CGTACGGAAACGTGAACG ((((((....)))..)))	-15.1	37.4
CGTACGGAAACGTTACG ((((((....))).)))	-30.6	46.1
CGTAGCCGGAAACGGACG (((..(((....))))))	-8.93	31.7
CGTAGTCGGAAACGAACG (((..(((....))))))	-4.62	21.6
CGTATCGGAAACGAACG (((.(((....))))))	-24.5	36.2

Sequence	folding enthalpy [1] [kcal/mol]	Tm [2] [°C]
CGTATTCGGAAACGAACG (((..(((....))))))	-17.2	28.4
CGTCCCGGAAACGGCACG (((.(((....))).)))	-23.7	39.9
CGTCCGGAAACGGTTACG ((((((....)))..)))	-13.9	39.3
CGTGACGGAAACGTACG (((.(((....))))))	-25.3	42.5
CGTGCACGGAAACGTACG (((..(((....))))))	-8.88	33.2
CGTGCCGGAAACGGACG (((.(((....))))))	-22	48.7
CGTGCGGAAACGCACACG ((((((....)))..)))	-8.09	43.9
CGTGGGAAACCACG (((((....)))))	-34.5	58
CGTGTGAAAACACG (((((....)))))	-29.3	58.6
CGTTACCGGAAACGGACG (((..(((....))))))	-17	36.9
CGTTCCCGGAAACGGACG (((..(((....))))))	-21.6	35.3
CGTTCGGAAACGACAACG ((((((....)))..)))	-15.2	34.4
CGTTCGGAAACGACACG ((((((....))).)))	-26.9	39.3
CGTTCGGAAACGATAACG ((((((....)))..)))	-30.6	36.1
CGTTCGGAAACGATGACG ((((((....)))..)))	-20	39
CGTTGTCGGAAACGAACG (((..(((....))))))	-11.6	35.1
CGTTTCGGAAACGAACG (((.(((....))))))	-26.3	44.9
CGTTTGAAAAAACG (((((....)))))	-21.2	47.3
CTAACGAAAGTTAG (((((....)))))	-23.9	49.4
CTACCGAAAGGTAG (((((....)))))	-23.2	57.9
CTATGGAAACATAG (((((....)))))	-15.7	36.9
